Measured values from different studies.
Compare with care: the assays were run in different laboratories.
Target: Tyrosine-protein kinase Lyn (LYN, Homo sapiens, UniProt P07948)

With `Cn1nc(C(F)(F)F)cc1-c1cnc(N2CCc3cc(S(=O)(=O)Nc4c(F)cc(Cl)cc4F)cc(N4CCCC4=O)c32)nc1` the remaining binding was 100% (cell-free assay; competition with immobilised ligand; 1 µM).
`Cn1c2c(c3ccc(Cl)c(Cl)c31)C(C#N)C1(CCCC1)NC2=O` (stereo not drawn) gave a ΔTm of 0 °C (thermal stability; DSF; 10 µM).
`CNC(=O)c1cc(Oc2ccc(NC(=O)Nc3ccc(Cl)c(C(F)(F)F)c3)cc2)ccn1` has an inhibition of 10% (enzyme activity; inhibitor; 0.3 µM).
`CC(C)(C)c1nc2c(s1)c1nc(N)ncc1c1ccc(NS(=O)(=O)c3c(F)cccc3F)c(F)c12` has a remaining activity of 87% (enzyme activity; inhibitor; radiometric; 1 µM).
For `COc1ccc(COc2ccc(Cc3cnc(N)nc3N)cc2OC)cc1`, the remaining signal was 99.9% (cell-free assay; 0.5 µM).
The remaining activity of `Cc1ccc(C(=O)Nc2ccc(CN3CCN(C)CC3)c(C(F)(F)F)c2)cc1C#Cc1cnc2cccnn12` is reported as 0.65% (enzyme activity; inhibitor; 23.5 nM).
`CNC(=O)c1cc2c(Oc3ccc(NC(=O)C4(C(=O)Nc5ccc(F)cc5)CC4)cc3)ccnc2cc1OC` has an inhibition of 99% (enzyme activity; inhibitor; radiometric; 1 µM).
`Cn1c2c(c3ccc(Cl)c(Cl)c31)C(C#N)C1(CCOCC1)NC2=O` (stereo not drawn) has a ΔTm of -0.2 °C (thermal stability; DSF; 10 µM).
The remaining activity of `Cc1sc(C(=O)NC2COC2)cc1-n1cc(NC(=O)Nc2c(F)cccc2Cl)cn1` is reported as 106% (enzyme activity; inhibitor; 10 µM).
For `CS(=O)(=O)CCNCc1ccc(-c2ccc3ncnc(Nc4ccc(OCc5cccc(F)c5)c(Cl)c4)c3c2)o1`, the remaining signal was 104% (cell-free assay; 0.5 µM).
For `CCN1CCC2(CC1)NC(=O)c1c(c3ccc(Cl)c(Cl)c3n1C)C2C#N` (racemic), the ΔTm was 0 °C (thermal stability; DSF; 10 µM).
The remaining signal of `Clc1ccc(Nc2nnc(Cc3ccncc3)c3ccccc23)cc1` is reported as 91.8% (cell-free assay; 0.5 µM).
The remaining binding of `O=C(NS(=O)(=O)c1ccc(NCC2CCOCC2)c([N+](=O)[O-])c1)c1ccc(N2CCN(Cc3ccc(C(F)(F)F)cc3-c3ccc(Cl)cc3)CC2)cc1Oc1cnc2[nH]ccc2c1` is reported as 99% (cell-free assay; competition with immobilised ligand; 1 µM).
With `CC1(C)NC(=O)c2[nH]c3c(Cl)c(Cl)ccc3c2C1C#N` (stereo not drawn) the ΔTm was 0.2 °C (thermal stability; DSF; 10 µM).
The remaining binding of `CCOC(=O)c1cc2cc(-c3cc(C(=O)NCc4ccc(C(=O)O)cc4)nn3C)ccc2[nH]1` is reported as 100% (cell-free assay; competition with immobilised ligand; 0.1 µM).
For `CCN(CC)CCNC(=O)c1c(C)[nH]c(/C=C2\C(=O)Nc3ccc(Cl)cc32)c1C`, the remaining activity was 6.34% (enzyme activity; inhibitor; 0.5 µM).
The remaining binding of `CNCc1ccccc1-c1csc([C@H](C)Nc2nc(C)nc3cc(OC)c(OC)cc23)c1` is reported as 100% (cell-free assay; competition with immobilised ligand; 1 µM).
For `CC(C)(O)[C@H]1CC[C@H](Nc2ccc3ncc(-c4cccc(C(F)(F)F)c4)n3n2)CC1`, the remaining activity was 41.9% (enzyme activity; inhibitor; 1 µM).
